This is an account of results in ChEMBL document CHEMBL1129311, “Antitumor agents. 166. Synthesis and biological evaluation of 5,6,7,8-substituted-2-phenylthiochromen-4-ones” (J Med Chem, 1996).

≈ marks a conversion by molar mass, not a printed value. Calls of active or inactive are those of the source. The calls are words filed in the database; no cut-off is given here.

In series [1] the test system is P388. As to the kind of experiment: Effective dose against 50% reduction in Murine leukemia (P-388) cell number after 3-day incubation. The series is classed as functional. Particulars: Mus musculus, P388, 72 h; read-out: ED50 (the source's name).
Series [2] concerns the target T1, DNA topoisomerase II (Homo sapiens) (UniProt P11388+Q02880). As to the kind of experiment: Inhibitory activity against DNA topoisomerase II at dose 100 uM. The series is classed as protein assay. The method in brief: (§1)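 Topo II activity read as ATP-dependent unknotting of P4 DNA. Test compound at 100 µM; % inhibition is relative to enzyme and DNA control reactions. VP-16 served as the reference inhibitor.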

For series [3], the system named is H9. As to the kind of experiment: Effective dose against growth of HIV infected H9 lymphocytes. The class given is functional. Particulars: Homo sapiens, read-out: ED50 (the source's name).
Series [4] concerns A549. As to the kind of experiment: Effective dose against 50% reduction in Human lung carcinoma (A-549) cell number after 3-day incubation. The class given is functional, cell-based.
Series [5] concerns KB. As to the kind of experiment: Effective dose against 50% reduction in Human epidermoid carcinoma of the nasopharynx (KB) cell number after 3-day incubation; - indicates inactive. The series is classed as functional, cell-based.
For series [6], the system named is HCT-8. As to the kind of experiment: Effective dose against 50% reduction in Human ileocecal carcinoma (HCT-8) cell number after 3-day incubation. The series is classed as functional, cell-based.
A short description of series [7]: Therapeutic index valued has been determined in H9 cells. Particulars: human, read-out: Therapeutic index. The class given is cell-based.
For series [8], the system named is H9. As to the kind of experiment: Inhibitory activity against growth of uninfected H9 lymphocytes. The class given is functional, cell-based. Particulars: Homo sapiens. In a few lines:
(§2)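 Uninfected H9 cultures exposed to compound diluted in medium for 4 days at 37 °C. Cell density counted in a Coulter counter; IC₅₀ determined.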

Series [9] concerns TE-671. As to the kind of experiment: Effective dose against 50% reduction in Human CNS tumor (TE671) cell number after 3-day incubation; - indicates inactive. The series is classed as functional, cell-based.
In series [10] the test system is KB. As to the kind of experiment: Cellular protein-linked DNA breaks in KB oral carcinoma cell culture treated in triplicate at 50 uM for 1 hr. The class given is functional, Homo sapiens. In a few lines:
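Read-out is potassium-SDS precipitable cpm in treated KB cultures, expressed as fold.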

Series [11] concerns the target T2, DNA topoisomerase 1 (Homo sapiens) (UniProt P11387).
T2 sequence (whole entry): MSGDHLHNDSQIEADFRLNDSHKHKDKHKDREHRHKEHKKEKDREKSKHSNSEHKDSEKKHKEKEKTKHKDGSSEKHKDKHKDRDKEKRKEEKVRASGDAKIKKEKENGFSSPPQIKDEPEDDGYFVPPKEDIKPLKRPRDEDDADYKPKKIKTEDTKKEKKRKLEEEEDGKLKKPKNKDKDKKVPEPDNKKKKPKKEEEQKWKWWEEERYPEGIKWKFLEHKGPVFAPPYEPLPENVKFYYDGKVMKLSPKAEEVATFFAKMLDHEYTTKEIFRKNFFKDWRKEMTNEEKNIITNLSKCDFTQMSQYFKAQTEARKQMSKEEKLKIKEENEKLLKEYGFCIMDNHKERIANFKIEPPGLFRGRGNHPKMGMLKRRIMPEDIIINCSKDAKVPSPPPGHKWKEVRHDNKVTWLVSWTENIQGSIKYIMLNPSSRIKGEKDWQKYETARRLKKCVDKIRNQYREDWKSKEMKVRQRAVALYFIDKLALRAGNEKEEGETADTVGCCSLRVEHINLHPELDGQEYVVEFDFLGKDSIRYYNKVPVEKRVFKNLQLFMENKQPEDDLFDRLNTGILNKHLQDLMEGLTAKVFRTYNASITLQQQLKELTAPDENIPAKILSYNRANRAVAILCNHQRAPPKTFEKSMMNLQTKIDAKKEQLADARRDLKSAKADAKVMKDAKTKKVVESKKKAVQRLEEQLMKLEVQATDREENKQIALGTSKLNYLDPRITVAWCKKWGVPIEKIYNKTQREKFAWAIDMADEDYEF
As to the kind of experiment: Inhibitory activity against DNA topoisomerase I at dose 100 uM. The method in brief:
(§3)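 Topo I activity read as ATP-independent relaxation of supercoiled plasmid DNA. Test compound at 100 µM; % inhibition is relative to enzyme and DNA control reactions. Camptothecin served as the positive inhibitor control.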

For series [12], the system named is RPMI. As to the kind of experiment: Effective dose against 50% reduction in Human melanoma (RPMI)cell number after 3-day incubation; - indicates inactive. The class given is functional, cell-based.
The test system of series [13] is P388. The experiment in a line: Effective dose against 50% reduction in Murine leukemia (P-388) cell number after 3-day incubation; - indicates inactive. The class given is functional, cell-based. Particulars: Mus musculus.
Series [14] concerns the target T1, DNA topoisomerase II (Homo sapiens). The experiment in a line: Inhibitory activity against Human DNA topoisomerase II at dose 100 uM. The class given is protein assay. The method in brief:
as §1

The test system of series [15] is TE-671. As to the kind of experiment: Effective dose against 50% reduction in Human CNS tumor (TE671) cell number after 3-day incubation. The class given is functional. Particulars: TE-671, 72 h, read-out: ED50 (the source's name).
Series [16] addresses T2, DNA topoisomerase 1 (Homo sapiens). The experiment in a line: Inhibitory activity against Human DNA topoisomerase I at dose 100 uM. In a few lines:
as §3

In series [17] the test system is RPMI. The experiment in a line: Effective dose against 50% reduction in Human melanoma (RPMI)cell number after 3-day incubation. Particulars: 72 h, read-out: ED50 (the source's name). The class given is functional.
The test system of series [18] is HCT-8. The experiment in a line: Effective dose against 50% reduction in Human ileocecal carcinoma (HCT-8) cell number after 3-day incubation. Particulars: HCT-8, 72 h, read-out: ED50 (the source's name). The class given is functional.
Series [19] deals with KB. As to the kind of experiment: Effective dose against 50% reduction in Human epidermoid carcinoma of the nasopharynx (KB) cell number after 3-day incubation. The class given is functional. Particulars: 72 h, read-out: ED50 (the source's name).
Series [20] deals with KB. As to the kind of experiment: Effective dose against Human epidermoid carcinoma of the nasopharynx; - indicates inactive. The series is classed as functional, cell-based.
Series [21] deals with H9. The experiment in a line: Inhibitory activity against growth of uninfected H9 lymphocytes by 50%. Particulars: Homo sapiens. The class given is functional, cell-based. The method in brief:
as §2

Series [22] concerns RPMI. The experiment in a line: Effective dose against 50% reduction in Human melanoma(RPMI) cell number after 3-day incubation. The class given is functional. Particulars: 72 h, read-out: ED50 (the source's name).
In series [23] the test system is H9. The experiment in a line: Effective dose against growth of HIV infected H9 lymphocytes by 50%. The class given is functional. Particulars: Homo sapiens, read-out: ED50 (the source's name).
Series [24] concerns H9. As to the kind of experiment: Inhibitory concentration required to inhibit uninfected growth of H9 lymphocytes by 50%. The series is classed as functional, cell-based. Particulars: Homo sapiens. The method in brief:
as §2

Series [25] concerns H9. As to the kind of experiment: Effective dose required to inhibit virus replication growth by 50%. Particulars: Homo sapiens, H9, read-out: ED50. The series is classed as functional.

As to `Nc1cccc2sc(-c3ccccc3)cc(=O)c12`, the values for the EC50 in [1] and in series [3] were 9.31 µg/mL (≈ 36.8 µM) and 20 µg/mL (≈ 78.9 µM), respectively. The inhibition in [2] stood at 0%; in series [11], 100%. In addition, the ED50 result in series [4], in series [5], in [6], in series [9] and in [12] was “inactive” each time. Further, the selectivity ratio in series [7] stood at 2.5. The compound further showed an IC50 in series [8] of 50 µg/mL (≈ 197 µM). In series [10], this compound showed an Activity of 1.

`COc1ccc2sc(-c3ccccc3)cc(=O)c2c1`: the ED50 entry in series [4], in series [13], in series [5], in [6], in [9] and in series [12] was “inactive” each time.

For the compound `Nc1ccc2sc(-c3ccccc3)cc(=O)c2c1`, the EC50 in series [3] turned out to be 7 µg/mL (≈ 27.6 µM). Moreover, the selectivity ratio in [7] stood at 1.1. The IC50 in series [8] amounted to 7.5 µg/mL (≈ 29.6 µM).

On to `O=c1cc(-c2ccccc2)[s+]([O-])c2ccccc12` (stereo unspecified), for which the inhibition in series [14] was 0%; in series [16], 100%. Moreover, the EC50 in series [1] came out at 1.18 µg/mL (≈ 4.64 µM); in series [15] it was 3.66 µg/mL (≈ 14.4 µM); in [17], 5.5 µg/mL (≈ 21.6 µM); in series [18], 5.79 µg/mL (≈ 22.8 µM); in series [19], 5.5 µg/mL (≈ 21.6 µM). Further, the ED50 entry in [4] is “inactive”. The compound also had an Activity in [10] of 1.

Regarding `Oc1cc(-c2ccccc2)nc2c(S)cccc12`, in [3], the EC50 is 12 µg/mL (≈ 47.4 µM). Further, the selectivity ratio in series [7] was 2.9. In addition, the IC50 in [8] is 35 µg/mL (≈ 138 µM).

Take `COc1cccc2sc(-c3ccccc3)cc(=O)c12`: the ED50 entry in series [20], in [4], in series [13], in [6] and in [9] was “inactive” in each case. The same compound returned an IC50 in series [21] of 7 µg/mL (≈ 26.1 µM). Further, the EC50 in series [22] came to 5.5 µg/mL (≈ 20.5 µM); in series [23] it was 7 µg/mL (≈ 26.1 µM). Besides, the selectivity ratio in [7] came to 1.

Consider `O=c1cc(-c2ccccc2)sc2ccc(O)cc12`, for which the ED50 result in series [4], in series [13], in series [5] and in series [6] was “inactive” throughout. Further, the figures for the EC50 in series [15], in series [17] and in series [23] were 2.87 µg/mL (≈ 11.3 µM), 0.55 µg/mL (≈ 2.16 µM) and 9.5 µg/mL (≈ 37.4 µM), respectively. This compound showed an IC50 in series [21] of 40 µg/mL (≈ 157 µM). Also, in series [7], the selectivity ratio is 4.2.

Turning to `COc1cccc(-c2cc(=O)c3cc(OC)c(OC)cc3s2)c1`, the EC50 in series [1] was 0.61 µg/mL (≈ 1.86 µM); in [17] it was 5.5 µg/mL (≈ 16.7 µM); in [18], 6.35 µg/mL (≈ 19.3 µM); in series [19], 5.5 µg/mL (≈ 16.7 µM). Besides, the ED50 entry in series [4] and in series [9] was “inactive” each time.

`O=c1cc(-c2ccccc2)sc2cc(O)c(O)cc12`: the EC50 in series [1] is 4.51 µg/mL (≈ 16.7 µM); in series [3] it was 0.8 µg/mL (≈ 2.96 µM); in [15] it was 5.5 µg/mL (≈ 20.3 µM); in series [17], 3.92 µg/mL (≈ 14.5 µM); in series [18], 1.45 µg/mL (≈ 5.36 µM); in [19] it was 5.5 µg/mL (≈ 20.3 µM). Moreover, the results for the inhibition in series [2] and in series [11] were 0% and 100%, respectively. Also, the ED50 entry in [4] is “inactive”. In [7], the selectivity ratio was determined as 2.3. For the same compound, the IC50 in series [8] turned out to be 1.8 µg/mL (≈ 6.66 µM). In series [10], this compound registered an Activity of 1.

In [24], `Cc1cn([C@H]2C[C@H](N=[N+]=[N-])[C@@H](CO)O2)c(=O)[nH]c1=O` [ZIDOVUDINE] showed an IC50 of 2000 µM. The EC50 in series [25] turned out to be 0.04 µM.
